Data published in ChEMBL document CHEMBL4196071, “Discovery of tetrahydrocarbazoles with potent hypoglycemic and hypolipemic activities” (Eur J Med Chem, 2018).
Active and inactive are the calls of the source. The rule behind the calls is not given here.

Experiments:
[1] = target: T1, AMP-activated protein kinase, AMPK (Homo sapiens) (UniProt P54646+O43741+P54619+Q9UGJ0+Q9Y478+Q13131+Q9UGI9); assay: Activation of AMPK in human HepG2 cells assessed as induction of glucose consumption at 10 uM treated over 24 hrs by glucose oxidase method relative to control; assay type: cell-based
Method in brief: (§1)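 HepG2 cells kept in DMEM (25 mM D-glucose) with 10% serum at 37 °C, 5% CO2. At 80-90% confluence the medium was switched to serum-free RPMI-1640 with 11.1 mM glucose and 0.2% BSA. Compounds in DMSO (0.5% v/v vehicle control) were given for 24 h. Medium glucose was read by glucose oxidase; consumption = cell-free blank wells minus cell wells. Student's t test against control.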

Mus musculus [2] = assay: Hypoglycemic activity in db/db mouse assessed as decrease in blood glucose level at 30 mg/kg, po administered as single dose measured at 3 hrs post last dose (reference value: 0.0 +/- 4.1%); assay type: functional; design: scale not given: the % may be the effect or the level left
Mus musculus [3] = assay: Hypoglycemic activity in db/db mouse assessed as decrease in blood glucose level at 30 mg/kg, po treated for 1 week measured at 3 hrs post last dose (reference value: 0.0 +/- 8.6%); assay type: functional; design: scale not given: the % may be the effect or the level left
Mus musculus [4] = assay: Hypoglycemic activity in db/db mouse assessed as decrease in blood glucose level at 30 mg/kg, po treated for 2 week measured at 3 hrs post last dose (reference value: 0.0 +/- 4.0%); assay type: functional; design: scale not given: the % may be the effect or the level left
Mus musculus [5] = assay: Hypoglycemic activity in db/db mouse assessed as decrease in blood glucose level at 30 mg/kg, po treated for 3 week measured at 3 hrs post last dose (reference value: 0.0 +/- 6.8%); assay type: functional; design: scale not given: the % may be the effect or the level left
Mus musculus [6] = assay: Toxicity in db/db mouse assessed as increase in body weight at 30 mg/kg, po treated for 1 to 3 weeks measured at 3 hrs post last dose relative to control; assay type: organism-based; conditions: in vivo
Mus musculus [7] = assay: Hypolipemic activity in db/db mouse assessed as plasma fasting triglyceride level at 30 mg/kg, po treated for 3 consecutive weeks (reference value: 0.70 to 0.97 mM); assay type: functional
Mus musculus [8] = assay: Hypolipemic activity in db/db mouse assessed as total plasma cholesterol level at 30 mg/kg, po treated for 3 consecutive weeks (reference value: 6.05 to 6.98 mM); assay type: functional
Rattus norvegicus [9] = assay: Volume of distribution in Sprague-Dawley rat at 20 mg/kg, ig by LC/MS/MS analysis; assay type: ADME, organism-based; conditions: in vivo, po
Method in brief: (§2)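 SD rats, three male and three female. Given iv at 5 mg/kg and intragastric at 20 mg/kg; the oral dose went by gavage in 20% 1,2-propanediol/80% water. Heparinized blood was sampled over 32 h post dose. Plasma was extracted with EtOAc and measured by LC/MS/MS. Non-compartmental analysis gave the PK parameters (n = 6).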

[10] = AUC (0 to t) in Sprague-Dawley rat at 5 mg/kg, iv by LC/MS/MS analysis; assay type: ADME, organism-based; conditions: in vivo; method in brief: as §2
[11] = AUC (0 to t) in Sprague-Dawley rat at 20 mg/kg, ig by LC/MS/MS analysis; assay type: ADME, organism-based; conditions: in vivo, po; method in brief: as §2
[12] = AUC (0 to infinity) in Sprague-Dawley rat at 5 mg/kg, iv by LC/MS/MS analysis; assay type: ADME, organism-based; design: dose 5 mg/kg, route intravenous, time infinity; conditions: in vivo; method in brief: as §2
[13] = AUC (0 to infinity) in Sprague-Dawley rat at 20 mg/kg, ig by LC/MS/MS analysis; assay type: ADME, organism-based; design: dose 20 mg/kg, route intragastric, time infinity; conditions: in vivo, po; method in brief: as §2
Rattus norvegicus [14] = assay: Clearance in Sprague-Dawley rat at 5 mg/kg, iv by LC/MS/MS analysis; assay type: ADME, organism-based; conditions: in vivo; method in brief: as §2
Rattus norvegicus [15] = assay: Clearance in Sprague-Dawley rat at 20 mg/kg, ig by LC/MS/MS analysis; assay type: ADME, organism-based; conditions: in vivo, po; method in brief: as §2
Rattus norvegicus [16] = assay: Volume of distribution in Sprague-Dawley rat at 5 mg/kg, iv by LC/MS/MS analysis; assay type: ADME, organism-based; conditions: in vivo; method in brief: as §2
[17] = Cmax in Sprague-Dawley rat at 20 mg/kg, ig by LC/MS/MS analysis; assay type: ADME, organism-based; design: dose 20 mg/kg, route intragastric; conditions: in vivo, po; method in brief: as §2
[18] = Tmax in Sprague-Dawley rat at 20 mg/kg, ig by LC/MS/MS analysis; assay type: ADME, organism-based; conditions: in vivo, po; method in brief: as §2
Rattus norvegicus [19] = assay: Half life in Sprague-Dawley rat at 5 mg/kg, iv by LC/MS/MS analysis; assay type: ADME, organism-based; conditions: in vivo; method in brief: as §2
Rattus norvegicus [20] = assay: Half life in Sprague-Dawley rat at 20 mg/kg, ig by LC/MS/MS analysis; assay type: ADME, organism-based; conditions: in vivo, po; method in brief: as §2
[21] = Bioavailability in Sprague-Dawley rat at 20 mg/kg, ig by LC/MS/MS analysis; assay type: ADME, organism-based; conditions: in vivo, po; method in brief: as §2
Mus musculus [22] = assay: Potency index, ratio of test compound to GY3 hypoglycemic activity in db/db mouse assessed as decrease in blood glucose level at 30 mg/kg, po treated for 3 week measured at 3 hrs post last dose; assay type: functional
HepG2 [23] = assay: Induction of AMPKalpha phosphorylation at Thr172 residue in human HepG2 cells at 10 uM by Western blot analysis; assay type: cell-based
Method in brief: (§3)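 HepG2 cells were treated at 10 μM and lysed in pH 7.5 Tris buffer containing NaF, β-glycerophosphate, EDTA/EGTA, Triton X-100 and protease inhibitors, then cleared at 10,000 × g for 30 min at 4 °C. Equal lysate volumes were run on 8% SDS-PAGE and transferred to PVDF. Blots were probed for p-AMPKα (Thr172) and p-ACC (Ser79) with HRP secondary antibodies.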

HepG2 [24] = assay: Activation of AMPKalpha in human HepG2 cells assessed as ACC phosphorylation at Ser79 residue at 10 uM by Western blot analysis; assay type: cell-based; method in brief: as §3
[25] = target: T1, AMP-activated protein kinase, AMPK (Homo sapiens); assay: Activation of AMPK in human HepG2 cells assessed as induction of glucose consumption at 1 mM treated over 24 hrs by glucose oxidase method relative to control; assay type: cell-based; method in brief: as §1
[26] = target: T1, AMP-activated protein kinase, AMPK (Homo sapiens); assay: Activation of AMPK in human HepG2 cells assessed as induction of glucose consumption at 0.1 uM treated over 24 hrs by glucose oxidase method relative to control; assay type: cell-based; method in brief: as §1
[27] = target: T1, AMP-activated protein kinase, AMPK (Homo sapiens); assay: Activation of AMPK in human HepG2 cells assessed as induction of glucose consumption at 1 uM treated over 24 hrs by glucose oxidase method relative to control; assay type: cell-based; method in brief: as §1
[28] = target: T1, AMP-activated protein kinase, AMPK (Homo sapiens); assay: Activation of AMPK in human HepG2 cells assessed as induction of glucose consumption treated over 24 hrs by glucose oxidase method; assay type: cell-based; method in brief: as §1

In the case of `O=C(O)C1CCc2c(c3cc(OCc4ccccc4)ccc3n2Cc2ccccc2)C1` (centres undefined), the Activity [1] is reported as 30.4%.
With `O=C(O)C1CCc2c(c3cc(OCc4ccccc4)ccc3n2C(=O)c2ccc(Cl)cc2)C1` (stereo in doubt; 7a) [listing 1 of 2 here] the Activity (Mus musculus [2]) was 30.6%, the Activity (Mus musculus [3]) was 29.3% and the Activity (Mus musculus [4]) was 19.6%. It also gave an Activity (Mus musculus [5]) of 28%, an Activity (Mus musculus [6]) of 10.4% and an Activity (Mus musculus [7]) of 0.54 mM. It also gave an Activity (Mus musculus [8]) of 6.93 mM, a Vd (Rattus norvegicus [9]) of 9.98 L/kg and an AUC(0-t) [10] of 39.6 µg·h/mL. It also gave an AUC(0-t) [11] of 32 µg·h/mL, an AUC(0-inf) [12] of 71 µg·h/mL and an AUC(0-inf) [13] of 48.3 µg·h/mL. The CL (Rattus norvegicus [14]) was 0.07 L/h/kg, the CL (Rattus norvegicus [15]) was 0.45 L/h/kg and the Vd (Rattus norvegicus [16]) was 2.7 L/kg. For the same molecule, the Cmax [17] was 2.32 µg/mL, the Tmax [18] was 7.83 h and the t1/2 (Rattus norvegicus [19]) was 7.2 h. It also gave a t1/2 (Rattus norvegicus [20]) of 6.46 h, a bioavailability [21] of 20.2% and a Ratio (Mus musculus [22]) of 2.
In the case of `O=C(O)C1CCc2c(c3cc(OCc4ccccn4)ccc3n2C(=O)c2ccc(Cl)cc2)C1` (centres undefined), the Activity [1] is reported as 47.5%.
For `Cc1nc(C)c(COc2ccc3c(c2)c2c(n3C(=O)c3ccc(Cl)cc3)CCC(C(=O)O)C2)nc1C` (centres undefined), the Activity [1] was 47.5%, the Activity (HepG2 [23]) was “Active” and the Activity (HepG2 [24]) was “Active”.
In the case of `O=C(O)C1CCc2c(c3cc(OCc4ccccc4)ccc3n2Cc2ccc(Cl)cc2)C1` (centres undefined), the Activity [1] is reported as 32.7%.
Molecule `O=C(O)C1CCc2c(c3cc4c(cc3n2C(=O)c2ccc(Cl)cc2)OCO4)C1` (centres undefined) has an Activity [1] of 55.1%.
Work on `CN(C)C(=N)NC(=N)N` yielded an Activity [25] of 60.4 to 63.7%.
`O=C(O)C1CCc2c(c3cc(OCc4ccc(F)cc4)ccc3n2C(=O)c2ccc(Cl)cc2)C1` (centres undefined) showed an Activity [26] of 0.11%, an Activity [27] of 20.1% and an Activity [1] of 53.4 to 68.8%. For the same molecule, the Activity [28] was “Dose-dependent effect”.
In the case of `O=C(O)C1CCc2c(c3cc(OCc4ccccc4)ccc3n2C(=O)c2ccc(Cl)cc2)C1` (stereo in doubt; 7a) [listing 2 of 2 here], the Activity [26] is reported as 15.5%, the Activity [27] is reported as 30.2% and the Activity [1] is reported as 72.9 to 82.5%. For the same molecule, the Activity (HepG2 [23]) was “Active”, the Activity (HepG2 [24]) was “Active” and the Activity [28] was “Dose-dependent effect”.
In the case of `COc1ccc(S(=O)(=O)n2c3c(c4cc(OCc5ccccc5)ccc42)CC(C(=O)O)CC3)cc1` (centres undefined), the Activity [1] is reported as 60.3%.
Work on `CCc1ccc(CCOc2ccc(CC3SC(=O)NC3=O)cc2)nc1` (centres undefined) [PIOGLITAZONE] yielded an Activity (Mus musculus [2]) of 21.9%, an Activity (Mus musculus [3]) of 37.1% and an Activity (Mus musculus [4]) of 34.5%. The Activity (Mus musculus [5]) was 37.4%, the Activity (Mus musculus [6]) was 16.3% and the Activity (Mus musculus [7]) was 0.51 mM. It also gave an Activity (Mus musculus [8]) of 7.89 mM.
`O=C(O)C1CCc2c(c3cc(OCc4ccccc4)ccc3n2C(=O)c2ccc(F)cc2)C1` (centres undefined) showed an Activity [1] of 75.2%.
`N#Cc1ccc(COc2ccc3c(c2)c2c(n3C(=O)c3ccc(Cl)cc3)CCC(C(=O)O)C2)cc1` (centres undefined) showed an Activity [26] of 9.65%, an Activity [27] of 26.8% and an Activity [1] of 50.2 to 72.8%. For the same molecule, the Activity (HepG2 [23]) was “Active”, the Activity (HepG2 [24]) was “Active” and the Activity [28] was “Dose-dependent effect”.
